The values that follow come from ChEMBL document CHEMBL1148947, “Prenylated benzophenones and xanthones from Hypericum scabrum” (J Nat Prod, 2004).

Values after ≈ are worked out from the molar mass of the structure shown. Active and inactive are the calls of the source. The rule behind the calls is not given here.

The subject of experiment [1] is A549. Briefly: Cytotoxicity against human A549 cells after 3 days by SRB assay. The format is functional, cell-based. Particulars: A549, 72 h. The method in brief: (§1)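 Cells kept in RPMI-1640 with 25 mM HEPES, 0.25% sodium bicarbonate, 10% FBS and 100 µg/mL kanamycin. Freshly trypsinized cells seeded at 1500-7500 per well with compound diluted from DMSO stock. After 3 days, attached cells fixed with cold 50% TCA, stained with 0.4% SRB, and bound dye solubilized. Absorbance read at 562 nm. IC50 = 50% reduction relative to untreated cells. Below 50% inhibition at 20 mcg/mL, percent inhibition reported.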

Experiment [2] relates to MCF7. Briefly: Cytotoxicity against human MCF7 cells after 3 days by SRB assay. It counts as functional, cell-based. Particulars: MCF7, 72 h. The method in brief: as §1
In general terms: In SRB staining, fixed cells bind dye roughly in proportion to their protein.

Experiment [3] concerns MCF7. The experiment is described as follows: Cytotoxicity against human MCF7 cells at 20 mcg/mL after 3 days by SRB assay. It counts as functional. Particulars: for inhibition at 20 µg/mL: MCF7, 72 h. The method in brief:
as §1

Experiment [4] relates to A549. The experiment is described as follows: Cytotoxicity against human A549 cells at 20 mcg/mL after 3 days by SRB assay. The conditions noted are these: for inhibition at 20 µg/mL: A549, 72 h. It counts as functional. The method in brief: as §1

As usually defined, the IC50 is the concentration at which inhibition is half-maximal. Turning to `CC(C)=CC[C@H]1C[C@]2(CC=C(C)C)C(=O)C(C(=O)c3ccccc3)=C(O)[C@](CC=C(C)C)(C2=O)C1(C)C`, the IC50 in the experiment with A549 [1] was determined as 13.7 µg/mL (≈ 27.3 µM); in the experiment on MCF7 [2], 10 µg/mL (≈ 19.9 µM).
On to `O=c1c2cc(O)ccc2oc2cccc(O)c12`, for which the values for the IC50 in the experiment with A549 [1] and in the experiment with MCF7 [2] were 14.5 µg/mL (≈ 63.5 µM) and 19.5 µg/mL (≈ 85.5 µM), respectively.
Regarding `O=c1c2ccc(O)c(O)c2oc2cc(O)cc(O)c12`, the IC50 stood at 10 µg/mL (≈ 38.4 µM) with A549 [1] and 9.3 µg/mL (≈ 35.7 µM) with MCF7 [2].
The corresponding values for `COc1ccc(O)c2c(=O)c3cc(O)ccc3oc12` are 8.5 µg/mL (≈ 32.9 µM) and 15.2 µg/mL (≈ 58.9 µM).
What is called inhibition is the drop in the measured response relative to a control, in per cent. Lower therefore signals little suppression. Consider `O=c1c(-c2c(O)cc(O)c3c(=O)cc(-c4ccc(O)cc4)oc23)c(-c2ccc(O)cc2)oc2cc(O)cc(O)c12`, for which the IC50 with A549 [1] and with MCF7 [2] was greater than 20 µg/mL each time. For the same molecule, the inhibition at 20 µg/mL amounted to 26% in the experiment with MCF7 [3] and 27% in the experiment on A549 [4].
Turning to `CC(C)=CCc1c(O)c(O)cc2oc3cc(O)cc(O)c3c(=O)c12`, the half-inhibitory concentration (IC50) with A549 [1] turned out to be 18.5 µg/mL (≈ 56.3 µM); in the experiment with MCF7 [2], 18.4 µg/mL (≈ 56 µM).
With `O=c1c(O[C@@H]2OC[C@@H](O)[C@@H](O)[C@@H]2O)c(-c2ccc(O)c(O)c2)oc2cc(O)cc(O)c12`, the IC50 in the experiment on A549 [1] and in the experiment with MCF7 [2] was greater than 20 µg/mL each time. The inhibition at 20 µg/mL amounted to 17% in the experiment on MCF7 [3] and 11% with A549 [4].
For `O=c1c(O[C@@H]2O[C@@H](CO)[C@H](O)[C@H]2O)c(-c2ccc(O)c(O)c2)oc2cc(O)cc(O)c12`, the result in the experiment with MCF7 [3] and in the experiment on A549 [4] was inactive.
Take `O=c1c(O[C@@H]2O[C@H](CO)[C@H](O)[C@H](O)[C@H]2O)c(-c2ccc(O)c(O)c2)oc2cc(O)cc(O)c12`: the result in the experiment on MCF7 [3] and with A549 [4] was inactive.
On to `CC(C)=CCC[C@]1(C)[C@@H](CC=C(C)C)C[C@]2(C)C(=O)[C@@]3(CC=C(C)C)O[C@]2(O)[C@]1(C(=O)C(C)C)C3=O` [HYPERIBONE J], for which the concentration for half-maximal inhibition (IC50) is greater than 20 µg/mL with A549 [1] and 17.8 µg/mL (≈ 35.7 µM) in the experiment with MCF7 [2]. The molecule further showed an inhibition at 20 µg/mL with A549 [4] of 49%.
As for `CC(C)=CC[C@@]12C[C@H]3[C@@H](C=C(C)C)[C@@](C(=O)c4ccccc4)(C1=O)C(=O)[C@@](CC=C(C)C)(C2=O)C3(C)C` [HYPERIBONE K], the 50% inhibitory concentration (IC50) in the experiment on A549 [1] stood at 13.7 µg/mL (≈ 27.4 µM); in the experiment with MCF7 [2] it was 10 µg/mL (≈ 20 µM).
The like results for `CC(C)=CC[C@H]1C[C@@]2(CC=C(C)C)C(=O)C(C(=O)c3ccccc3)=C(O)[C@](C)(C2=O)C1(C)C` [HYPERIBONE L] were, in that order, 9.2 µg/mL (≈ 20.5 µM) and 15 µg/mL (≈ 33.4 µM).
In the case of `CC(C)(O)C1Cc2c(c(O)cc3oc4cc(O)cc(O)c4c(=O)c23)O1` (centres undefined) [HYPERXANTHONE A], the IC50 with A549 [1] and in the experiment on MCF7 [2] was greater than 20 µg/mL in each case. For the same molecule, the inhibition at 20 µg/mL in the experiment on MCF7 [3] was 27%; in the experiment on A549 [4], 26%.
On to `C=C(C)C(O)Cc1c(O)c(O)cc2oc3cc(O)cc(O)c3c(=O)c12` (centres undefined) [HYPERXANTHONE C], for which the figures for the IC50 in the experiment with A549 [1] and in the experiment on MCF7 [2] were 9.3 µg/mL (≈ 27 µM) and 11.2 µg/mL (≈ 32.5 µM), respectively.
Take `C=C(C)C(O)Cc1c(O)ccc2oc3cc(O)cc(O)c3c(=O)c12` (centres undefined) [HYPERXANTHONE D]: the half-maximal inhibitory concentration (IC50) with A549 [1] and with MCF7 [2] was greater than 20 µg/mL each time. Also, the inhibition at 20 µg/mL came out at 34% with MCF7 [3] and 43% in the experiment on A549 [4].
In the case of `CC1(C)CCc2c(c(O)cc3oc4cc(O)cc(O)c4c(=O)c23)O1` [HYPERXANTHONE E], the figures for the IC50 in the experiment with A549 [1] and in the experiment on MCF7 [2] were 18.5 µg/mL (≈ 56.3 µM) and 19.3 µg/mL (≈ 58.8 µM), respectively.
As to `O=c1cc(-c2ccc(O)c(O)c2)oc2cc(O)cc(O)c12` [LUTEOLIN], the figures for the half-inhibitory concentration (IC50) in the experiment on A549 [1] and with MCF7 [2] were 12.9 µg/mL (≈ 45.1 µM) and 14.3 µg/mL (≈ 50 µM), respectively.
The corresponding values for `O=c1c(O)c(-c2cc(O)c(O)c(O)c2)oc2cc(O)cc(O)c12` [MYRICETIN] are 14.8 µg/mL (≈ 46.5 µM) and 4.7 µg/mL (≈ 14.8 µM).
For the molecule `C[C@H]1O[C@@H](Oc2c(-c3cc(O)c(O)c(O)c3)oc3cc(O)cc(O)c3c2=O)[C@@H](O)[C@@H](O)[C@@H]1O` [MYRICITRIN], the figures for the IC50 with A549 [1] and in the experiment with MCF7 [2] were greater than 20 µg/mL and 11.2 µg/mL (≈ 24.1 µM), respectively. In the experiment with A549 [4], testing at 20 µg/mL gave an inhibition of 13%.
The like results for `O=c1c(O)c(-c2ccc(O)c(O)c2)oc2cc(O)cc(O)c12` [QUERCETIN] were, in that order, greater than 20 µg/mL, 19.5 µg/mL (≈ 64.5 µM) and 21%.
For the molecule `C[C@@H]1O[C@@H](Oc2c(-c3ccc(O)c(O)c3)oc3cc(O)cc(O)c3c2=O)[C@H](O)[C@H](O)[C@H]1O` [QUERCITRIN], the 50% inhibitory concentration (IC50) in the experiment with A549 [1] and in the experiment with MCF7 [2] was greater than 20 µg/mL each time. Besides, the inhibition at 20 µg/mL was found to be 18% in the experiment on MCF7 [3] and 12% in the experiment on A549 [4].
With `CC1(C)C=Cc2c(c(O)cc3oc4cc(O)cc(O)c4c(=O)c23)O1` [TOXYLOXANTHONE B], the 50% inhibitory concentration (IC50) in the experiment on A549 [1] and in the experiment with MCF7 [2] was greater than 20 µg/mL throughout. Further, the inhibition at 20 µg/mL with MCF7 [3] was determined as 17%; in the experiment with A549 [4], 28%.
